Reference: ChEMBL document CHEMBL4422636, “Investigation of the structural requirements for N-methyl-D-aspartate receptor positive and negative allosteric modulators based on 2-naphthoic acid” (Eur J Med Chem, 2019)
Calls of active or inactive are those of the source. The rule behind the calls is not given here.

What was measured:
[1] = target: Glutamate receptor ionotropic, NMDA 2A (Rattus norvegicus) (UniProt Q00959); test: Allosteric modulation of rat GluN2A expressed in Xenopus laevis oocytes assessed as L-glutamate/glycine-induced current response at 100 uM at holding potential -60 mV by two-electrode voltage clamp method relative to L-glutamate/glycine; assay type: cell-based
Procedure, shortened: (§1)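 GluN1a with one GluN2 subunit; RNAs mixed 1:1–3 molar, 15–30 ng total injected into Xenopus oocytes, which were held in ND-96 at 17°C for 1–5 days. TEVC at −60 mV in 116 mM NaCl, 2 mM KCl, 0.3 mM BaCl2, 5 mM HEPES, pH 7.4. […] Reported as % of agonist-alone response, mean ± s.e.m., n≥4.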

[2] = target: Glutamate receptor ionotropic, NMDA 2B (Rattus norvegicus) (UniProt Q00960); test: Allosteric modulation of rat GluN2B expressed in Xenopus laevis oocytes assessed as L-glutamate/glycine-induced current response at 100 uM at holding potential -60 mV by two-electrode voltage clamp method relative to L-glutamate/glycine; assay type: cell-based; procedure, shortened: as §1
Chain of Glutamate receptor ionotropic, NMDA 2B (Rattus norvegicus) (Q00960 27-1482 limits assumed): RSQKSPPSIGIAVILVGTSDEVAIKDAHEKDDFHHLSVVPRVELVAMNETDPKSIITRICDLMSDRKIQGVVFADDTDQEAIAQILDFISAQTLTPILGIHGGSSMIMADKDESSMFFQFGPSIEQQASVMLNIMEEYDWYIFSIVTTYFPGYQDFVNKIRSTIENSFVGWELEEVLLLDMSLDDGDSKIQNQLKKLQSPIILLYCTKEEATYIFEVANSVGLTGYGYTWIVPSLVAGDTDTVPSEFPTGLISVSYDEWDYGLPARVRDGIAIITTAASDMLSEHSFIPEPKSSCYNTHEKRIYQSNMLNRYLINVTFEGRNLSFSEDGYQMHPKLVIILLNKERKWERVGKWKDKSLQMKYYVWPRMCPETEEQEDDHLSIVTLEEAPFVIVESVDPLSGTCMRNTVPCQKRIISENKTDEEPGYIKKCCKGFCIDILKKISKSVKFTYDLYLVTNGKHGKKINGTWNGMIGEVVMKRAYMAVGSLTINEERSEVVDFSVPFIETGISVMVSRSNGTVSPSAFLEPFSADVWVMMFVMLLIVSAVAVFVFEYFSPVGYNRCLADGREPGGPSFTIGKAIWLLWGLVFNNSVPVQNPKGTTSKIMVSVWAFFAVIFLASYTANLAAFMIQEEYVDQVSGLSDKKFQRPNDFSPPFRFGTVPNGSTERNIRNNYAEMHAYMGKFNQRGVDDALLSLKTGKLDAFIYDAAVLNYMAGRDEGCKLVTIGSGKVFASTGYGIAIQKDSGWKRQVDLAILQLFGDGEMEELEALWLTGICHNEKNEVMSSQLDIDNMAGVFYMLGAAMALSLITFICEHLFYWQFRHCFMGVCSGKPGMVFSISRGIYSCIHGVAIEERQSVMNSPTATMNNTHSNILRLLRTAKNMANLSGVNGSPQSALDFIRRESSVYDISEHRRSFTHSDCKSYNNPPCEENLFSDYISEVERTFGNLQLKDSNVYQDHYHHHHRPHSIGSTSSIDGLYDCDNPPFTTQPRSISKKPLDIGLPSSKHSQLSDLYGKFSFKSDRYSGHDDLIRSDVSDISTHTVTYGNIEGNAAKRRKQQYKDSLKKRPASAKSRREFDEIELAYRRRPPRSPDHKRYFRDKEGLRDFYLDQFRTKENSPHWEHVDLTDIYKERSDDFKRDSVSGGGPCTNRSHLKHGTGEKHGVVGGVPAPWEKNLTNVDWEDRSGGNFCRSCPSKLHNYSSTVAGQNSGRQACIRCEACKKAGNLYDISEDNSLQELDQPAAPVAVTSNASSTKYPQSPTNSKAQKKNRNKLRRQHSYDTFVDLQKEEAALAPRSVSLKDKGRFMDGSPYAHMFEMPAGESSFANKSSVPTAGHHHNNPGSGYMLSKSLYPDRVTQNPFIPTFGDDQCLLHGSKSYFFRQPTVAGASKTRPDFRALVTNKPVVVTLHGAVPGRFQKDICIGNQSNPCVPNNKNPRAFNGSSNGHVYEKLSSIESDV

[3] = target: Glutamate receptor ionotropic, NMDA 2C (Rattus norvegicus) (UniProt Q00961); test: Allosteric modulation of rat GluN2C expressed in Xenopus laevis oocytes assessed as L-glutamate/glycine-induced current response at 100 uM at holding potential -60 mV by two-electrode voltage clamp method relative to L-glutamate/glycine; assay type: cell-based; procedure, shortened: as §1
Chain of Glutamate receptor ionotropic, NMDA 2C (Rattus norvegicus) (Q00961 20-1237 limits assumed): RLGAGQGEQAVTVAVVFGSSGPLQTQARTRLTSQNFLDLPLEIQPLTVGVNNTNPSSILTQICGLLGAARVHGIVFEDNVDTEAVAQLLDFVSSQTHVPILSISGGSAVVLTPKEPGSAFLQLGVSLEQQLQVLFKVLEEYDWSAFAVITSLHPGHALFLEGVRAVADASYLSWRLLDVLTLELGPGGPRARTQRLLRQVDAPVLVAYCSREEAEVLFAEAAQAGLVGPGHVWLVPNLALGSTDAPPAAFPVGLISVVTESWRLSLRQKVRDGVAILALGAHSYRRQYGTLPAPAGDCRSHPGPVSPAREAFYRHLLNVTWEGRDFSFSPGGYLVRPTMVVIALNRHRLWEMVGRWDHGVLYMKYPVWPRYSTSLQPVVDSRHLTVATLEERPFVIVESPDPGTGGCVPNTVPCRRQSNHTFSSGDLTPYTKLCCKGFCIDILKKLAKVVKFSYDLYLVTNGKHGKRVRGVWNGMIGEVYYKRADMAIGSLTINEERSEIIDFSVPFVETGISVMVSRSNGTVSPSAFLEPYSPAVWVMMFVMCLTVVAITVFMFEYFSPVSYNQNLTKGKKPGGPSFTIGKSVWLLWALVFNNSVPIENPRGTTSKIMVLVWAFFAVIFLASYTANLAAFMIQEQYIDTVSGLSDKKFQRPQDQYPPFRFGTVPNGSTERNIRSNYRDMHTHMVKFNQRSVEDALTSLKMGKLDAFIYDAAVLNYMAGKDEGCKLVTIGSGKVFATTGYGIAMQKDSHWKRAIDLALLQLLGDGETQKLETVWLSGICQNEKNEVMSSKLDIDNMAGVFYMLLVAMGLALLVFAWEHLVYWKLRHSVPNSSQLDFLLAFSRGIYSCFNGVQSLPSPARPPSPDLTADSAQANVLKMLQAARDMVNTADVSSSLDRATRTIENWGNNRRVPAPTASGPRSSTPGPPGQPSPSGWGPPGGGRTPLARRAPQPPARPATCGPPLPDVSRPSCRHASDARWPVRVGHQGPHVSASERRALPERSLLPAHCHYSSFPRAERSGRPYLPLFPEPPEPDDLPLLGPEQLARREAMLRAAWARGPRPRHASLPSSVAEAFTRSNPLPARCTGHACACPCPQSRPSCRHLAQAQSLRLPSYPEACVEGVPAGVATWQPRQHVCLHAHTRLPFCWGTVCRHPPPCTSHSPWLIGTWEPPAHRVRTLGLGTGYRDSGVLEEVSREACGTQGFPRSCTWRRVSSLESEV

[4] = target: Glutamate receptor ionotropic, NMDA 2D (Rattus norvegicus) (UniProt Q62645); test: Allosteric modulation of rat GluN2D expressed in Xenopus laevis oocytes assessed as L-glutamate/glycine-induced current response at 100 uM at holding potential -60 mV by two-electrode voltage clamp method relative to L-glutamate/glycine; assay type: cell-based; procedure, shortened: as §1
Chain of Glutamate receptor ionotropic, NMDA 2D (Rattus norvegicus) (Q62645 whole entry): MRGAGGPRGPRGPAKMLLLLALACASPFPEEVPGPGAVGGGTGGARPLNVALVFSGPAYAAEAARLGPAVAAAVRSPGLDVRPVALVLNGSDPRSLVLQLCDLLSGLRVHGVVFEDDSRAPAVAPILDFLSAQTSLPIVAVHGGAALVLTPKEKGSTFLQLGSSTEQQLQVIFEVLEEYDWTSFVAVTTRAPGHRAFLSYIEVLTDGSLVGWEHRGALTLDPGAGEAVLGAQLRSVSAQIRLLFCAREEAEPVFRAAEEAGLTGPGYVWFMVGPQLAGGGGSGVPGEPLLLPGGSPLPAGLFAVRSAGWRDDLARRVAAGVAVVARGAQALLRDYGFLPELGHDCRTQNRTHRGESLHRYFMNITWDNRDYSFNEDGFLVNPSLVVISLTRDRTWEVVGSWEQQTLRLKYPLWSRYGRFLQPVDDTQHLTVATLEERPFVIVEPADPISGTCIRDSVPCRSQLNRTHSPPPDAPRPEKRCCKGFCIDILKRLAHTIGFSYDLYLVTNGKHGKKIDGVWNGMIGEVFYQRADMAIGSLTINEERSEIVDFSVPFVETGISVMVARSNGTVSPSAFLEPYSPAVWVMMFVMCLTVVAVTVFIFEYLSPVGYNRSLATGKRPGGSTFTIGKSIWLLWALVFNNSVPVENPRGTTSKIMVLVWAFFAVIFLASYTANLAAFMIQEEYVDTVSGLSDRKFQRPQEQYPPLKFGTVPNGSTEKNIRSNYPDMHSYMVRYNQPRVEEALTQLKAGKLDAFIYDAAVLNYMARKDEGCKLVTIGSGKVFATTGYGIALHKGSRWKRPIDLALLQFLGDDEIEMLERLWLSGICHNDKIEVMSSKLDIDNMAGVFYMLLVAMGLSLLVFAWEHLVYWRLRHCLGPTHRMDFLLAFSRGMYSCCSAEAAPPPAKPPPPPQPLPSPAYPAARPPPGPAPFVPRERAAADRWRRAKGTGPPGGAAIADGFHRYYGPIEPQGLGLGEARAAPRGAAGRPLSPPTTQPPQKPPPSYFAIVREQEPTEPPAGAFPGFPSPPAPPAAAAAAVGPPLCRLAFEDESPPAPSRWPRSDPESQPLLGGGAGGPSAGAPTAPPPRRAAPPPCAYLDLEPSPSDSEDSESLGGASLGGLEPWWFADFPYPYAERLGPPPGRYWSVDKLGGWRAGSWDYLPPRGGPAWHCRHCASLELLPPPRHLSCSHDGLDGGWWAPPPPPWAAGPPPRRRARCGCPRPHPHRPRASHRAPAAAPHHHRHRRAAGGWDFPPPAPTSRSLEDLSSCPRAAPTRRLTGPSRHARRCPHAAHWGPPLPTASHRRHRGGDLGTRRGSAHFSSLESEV

[5] = Solubility of the compound at 100 uM; assay type: physicochemical
Procedure, shortened: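 Compounds were inspected for visible precipitation at the concentrations used in the oocyte assays.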

[6] = target: Glutamate receptor ionotropic, NMDA 2A (Rattus norvegicus) (UniProt Q00959); test: Agonist activity at rat GluN2A expressed in Xenopus laevis oocytes assessed effect on current response at holding potential -60 mV by two-electrode voltage clamp method relative to L-glutamate/glycine; assay type: cell-based; procedure, shortened: as §1
[7] = target: Glutamate receptor ionotropic, NMDA 2B (Rattus norvegicus) (UniProt Q00960); test: Agonist activity at rat GluN2B expressed in Xenopus laevis oocytes assessed as effect on current response at holding potential -60 mV by two-electrode voltage clamp method relative to L-glutamate/glycine; assay type: cell-based; procedure, shortened: as §1
[8] = target: Glutamate receptor ionotropic, NMDA 2C (Rattus norvegicus) (UniProt Q00961); test: Agonist activity at rat GluN2C expressed in Xenopus laevis oocytes assessed effect on current response at holding potential -60 mV by two-electrode voltage clamp method relative to L-glutamate/glycine; assay type: cell-based; procedure, shortened: as §1
[9] = target: Glutamate receptor ionotropic, NMDA 2D (Rattus norvegicus) (UniProt Q62645); test: Agonist activity at rat GluN2D expressed in Xenopus laevis oocytes assessed as effect on current response at holding potential -60 mV by two-electrode voltage clamp method relative to L-glutamate/glycine; assay type: cell-based; procedure, shortened: as §1

Activity [1] | Activity [2] | Activity [3] | Activity [4] | solubility [5] | Activity [6] | Activity [7] | Activity [8] | Activity [9] | Compound
73% | 45% | 56% | 42% | Soluble | – | – | – | – | CC(C)C(=O)OCc1ccc2cc(C(=O)O)ccc2c1
73% | 52% | 97% | 99% | Soluble | inactive | inactive | inactive | inactive | CCCCCc1ccc2cc(C(=O)O)ccc2c1Br
55% | 66.7% | 37.1% | 38.6% | Soluble | – | – | – | – | O=C(O)c1cc2ccc(/C=C/c3ccccc3)cc2cc1C(=O)O
51% | 58% | 82% | 68% | Soluble | inactive | inactive | inactive | inactive | CCC/C=C/c1ccc2cc(C(=O)O)ccc2c1
110% | 85% | 98% | 107% | Soluble | inactive | inactive | inactive | inactive | CC(CCCc1ccc2cc(C(=O)O)ccc2c1)C(=O)O (racemic)
123% | 120% | 115% | 80% | Soluble | inactive | inactive | inactive | inactive | CC(C)CCCc1ccc2ccc(C(=O)O)cc2c1
92.1% | 84.5% | 83.7% | 103% | Soluble | – | – | – | – | O=C(O)c1cc2cc(/C=C/c3ccccc3C(=O)O)ccc2cc1O
78% | 113% | 113% | 180% | Soluble | inactive | inactive | inactive | inactive | CC(C)CCCc1ccc2cc(O)c(C(=O)O)cc2c1
89.7% | 89% | 85.2% | 67% | Soluble | – | – | – | – | O=C(O)c1ccc(/C=C/c2ccc3cc(O)c(C(=O)O)cc3c2)cc1
65% | 65% | 46% | 99% | Soluble | – | – | – | – | CC(C)CNC(=O)c1ccc2cc(C(=O)O)ccc2c1
135% | 152% | 264% | 220% | Soluble | inactive | inactive | inactive | inactive | CC(C)C/C=C/c1ccc2cc(C(=O)O)ccc2c1
90.3% | 70% | 76.8% | 61.4% | Soluble | – | – | – | – | O=C(O)c1cccc(/C=C/c2ccc3cc(O)c(C(=O)O)cc3c2)c1
128% | 82% | 99% | 79% | Soluble | – | – | – | – | CC(C)CCC(=O)c1ccc2cc(C(=O)O)ccc2c1
67% | 67% | 60% | 37% | Soluble | inactive | inactive | inactive | inactive | CCCCCc1ccc2cc(CC(=O)O)ccc2c1
97% | 97% | 97% | 94% | Soluble | inactive | inactive | inactive | inactive | O=C(O)c1ccc2cc(C3CC3)ccc2c1
91.8% | 85.2% | 94.1% | 80.7% | Soluble | – | – | – | – | O=C(O)c1cc2cc(CCc3ccccc3C(=O)O)ccc2cc1O

Activity [1] | Activity [2] | Activity [3] | Activity [4] | solubility [5] | Activity [6] | Activity [7] | Activity [8] | Activity [9] | Compound
89% | 84% | 76% | 85% | Soluble | inactive | inactive | inactive | inactive | CCCCCc1ccc2cc(CO)ccc2c1
104% | 78% | 118% | 85% | Soluble | inactive | inactive | inactive | inactive | CC(C)CC(Cc1ccc2cc(C(=O)O)ccc2c1)C(=O)O (racemic)
105% | 74% | 61.7% | 71% | Soluble | – | – | – | – | COc1ccccc1/C=C/c1ccc2cc(O)c(C(=O)O)cc2c1
71.4% | 54.3% | 46.8% | 32.1% | Soluble | – | – | – | – | O=C(O)c1cc2cc(CCc3ccccc3)ccc2cc1O
83% | 49% | 83% | 72% | Soluble | – | – | – | – | CC(C)COCc1ccc2cc(C(=O)O)ccc2c1
102% | 95.8% | 115% | 92.6% | Soluble | – | – | – | – | O=C(O)c1ccc(CCc2ccc3cc(O)c(C(=O)O)cc3c2)cc1
107% | 97% | 105% | 97% | Soluble | inactive | inactive | inactive | inactive | CC(C/C=C/c1ccc2cc(C(=O)O)ccc2c1)C(=O)O (racemic)
92% | 88% | 47% | 24% | Soluble | inactive | inactive | inactive | inactive | CC(C)CCCc1ccc2cc(C(=O)O)c(C(=O)O)cc2c1
118% | 120% | 123% | 115% | Soluble | inactive | inactive | inactive | inactive | O=C(O)c1ccc2cc(CCCCc3ccccc3)ccc2c1
178% | 309% | 357% | 301% | Soluble | inactive | inactive | inactive | inactive | CC(C)CCCc1ccc2cc(C(=O)O)c(O)cc2c1
113% | 77% | 105% | 100% | Soluble | – | – | – | – | CC(C)CSCc1ccc2cc(C(=O)O)ccc2c1
60% | 64% | 96% | 71% | Soluble | inactive | inactive | inactive | inactive | CC(CCCc1ccc2cc(C(=O)O)ccc2c1)CC(=O)O (racemic)
95.1% | 92% | 114% | 119% | Soluble | – | – | – | – | O=C(O)c1cc2cc(/C=C/c3ccccc3)ccc2oc1=O
52.4% | 24.9% | 30.8% | 29.9% | Soluble | – | – | – | – | COc1cccc(/C=C/c2ccc3cc(O)c(C(=O)O)cc3c2)c1
159% | 179% | 144% | 169% | Soluble | – | – | – | – | CC(C)COC(=O)c1ccc2cc(C(=O)O)ccc2c1
42.7% | 36% | 39.6% | 39% | Soluble | – | – | – | – | COc1ccc(/C=C/c2ccc3cc(O)c(C(=O)O)cc3c2)cc1

Compound | Activity [1] | Activity [2] | Activity [3] | Activity [4] | solubility [5] | Activity [6] | Activity [7] | Activity [8] | Activity [9]
O=C(O)c1ccc2cc(I)c3ccccc3c2c1 | 109% | 101% | 65.9% | 47.7% | Soluble | inactive | inactive | inactive | inactive
